Measurements: ChEMBL document CHEMBL2010647, “N-Methylated sst2 Selective Somatostatin Cyclic Peptide Analogue as a Potent Candidate for Treating Neurogenic Inflammation” (ACS Med Chem Lett, 2011)
The source made the active and inactive calls. The calls are words filed in the database; no cut-off is given here.

How the values were obtained:
[1] = molecular target: Somatostatin receptor type 2 (Rattus norvegicus) (UniProt P30680); experiment: Inhibition of sst2 in rat trachea assessed as effect on EFS-induced CGRP release in stimulated and poststimulated tracheal fraction at 500 nM after 8 mins by radioimmunoassay technique relative to control; format: tissue-based; design: scale not given: the % may be the effect or the level left
In short: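 Whole tracheae from exsanguinated, deeply anaesthetised rats, two per 1.8 mL organ bath, equilibrated 60 min with oxygenated Krebs (pH 7.2, 37 °C, 1 mL/min perfusion). Three static 8 min fractions; EFS (40 V, 0.1 ms, 10 Hz, 120 s) in the second. Peptide (500 nM) added at the start of fractions 2 and 3. CGRP measured by RIA in 200 μL samples, normalised to wet tissue weight; n = 5.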

[2] = molecular target: Somatostatin receptor type 4 (Homo sapiens, UniProt P31391); experiment: Binding affinity to human sst4 by in vitro receptor autoradiography assay
[3] = molecular target: Somatostatin receptor type 2 (Homo sapiens, UniProt P30874); experiment: Binding affinity to human sst2 by in vitro receptor autoradiography assay
[4] = molecular target: Somatostatin receptor type 1 (Homo sapiens, UniProt P30872); experiment: Binding affinity to human sst1 by in vitro receptor autoradiography assay
[5] = molecular target: Somatostatin receptor type 5 (Homo sapiens, UniProt P35346); experiment: Binding affinity to human sst5 by in vitro receptor autoradiography assay
[6] = molecular target: Somatostatin receptor type 3 (Homo sapiens, UniProt P32745); experiment: Binding affinity to human sst3 by in vitro receptor autoradiography assay
Rattus norvegicus = experiment: Antiinflammatory activity in rat assessed as inhibition of mustard oil-evoked acute neurogenic plasma protein extravasation in paw skin at 100 ug/kg, ip […] administered 10 mins before induction of inflammation; format: functional
In short: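 Rats received peptide 100 μg/kg ip 10 min before inflammation was induced with 1% mustard oil on dorsal paw skin; solvent-only controls run alongside. Read-out: Evans blue accumulated per g wet skin, given as mean + SEM, n = 6–10. Tested in blocks of 14–15 rats per day over 6 days, with treatments randomized. Mann–Whitney U test vs solvent.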

Somatostatin receptor type 1, sequence (P30872 whole entry): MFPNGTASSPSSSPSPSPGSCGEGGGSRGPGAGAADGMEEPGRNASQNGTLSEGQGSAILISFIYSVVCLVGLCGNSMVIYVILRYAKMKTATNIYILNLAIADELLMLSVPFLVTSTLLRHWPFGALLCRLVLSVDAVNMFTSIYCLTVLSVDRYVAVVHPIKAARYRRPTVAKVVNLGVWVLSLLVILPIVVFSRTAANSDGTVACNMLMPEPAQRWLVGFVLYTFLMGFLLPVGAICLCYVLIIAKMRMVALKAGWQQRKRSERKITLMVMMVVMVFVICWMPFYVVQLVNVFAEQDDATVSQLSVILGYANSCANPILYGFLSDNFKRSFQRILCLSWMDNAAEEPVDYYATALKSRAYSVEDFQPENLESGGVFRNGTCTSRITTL
Somatostatin receptor type 5, sequence (P35346 whole entry): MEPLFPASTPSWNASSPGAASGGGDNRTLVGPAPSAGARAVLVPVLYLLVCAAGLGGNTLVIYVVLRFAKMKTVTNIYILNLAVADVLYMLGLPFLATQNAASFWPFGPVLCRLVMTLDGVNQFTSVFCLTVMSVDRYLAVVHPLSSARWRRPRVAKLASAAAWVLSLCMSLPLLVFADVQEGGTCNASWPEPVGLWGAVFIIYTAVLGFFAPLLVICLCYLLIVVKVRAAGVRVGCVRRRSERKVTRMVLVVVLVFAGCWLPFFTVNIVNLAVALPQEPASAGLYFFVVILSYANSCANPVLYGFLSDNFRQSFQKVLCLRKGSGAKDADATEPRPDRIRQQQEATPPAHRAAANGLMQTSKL
Somatostatin receptor type 2 (Rattus norvegicus), sequence (P30680 whole entry, the tested form may be a part): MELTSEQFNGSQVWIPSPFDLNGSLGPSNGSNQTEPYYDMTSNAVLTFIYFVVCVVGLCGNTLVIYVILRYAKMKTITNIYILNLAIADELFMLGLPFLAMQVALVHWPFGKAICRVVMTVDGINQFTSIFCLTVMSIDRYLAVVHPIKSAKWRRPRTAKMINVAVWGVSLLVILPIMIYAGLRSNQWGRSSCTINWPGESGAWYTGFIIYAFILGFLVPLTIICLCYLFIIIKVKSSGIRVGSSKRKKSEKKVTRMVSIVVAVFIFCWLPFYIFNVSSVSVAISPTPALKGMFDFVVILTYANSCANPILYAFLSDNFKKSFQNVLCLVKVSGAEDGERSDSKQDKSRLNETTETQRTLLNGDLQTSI
Somatostatin receptor type 3, sequence (P32745 whole entry): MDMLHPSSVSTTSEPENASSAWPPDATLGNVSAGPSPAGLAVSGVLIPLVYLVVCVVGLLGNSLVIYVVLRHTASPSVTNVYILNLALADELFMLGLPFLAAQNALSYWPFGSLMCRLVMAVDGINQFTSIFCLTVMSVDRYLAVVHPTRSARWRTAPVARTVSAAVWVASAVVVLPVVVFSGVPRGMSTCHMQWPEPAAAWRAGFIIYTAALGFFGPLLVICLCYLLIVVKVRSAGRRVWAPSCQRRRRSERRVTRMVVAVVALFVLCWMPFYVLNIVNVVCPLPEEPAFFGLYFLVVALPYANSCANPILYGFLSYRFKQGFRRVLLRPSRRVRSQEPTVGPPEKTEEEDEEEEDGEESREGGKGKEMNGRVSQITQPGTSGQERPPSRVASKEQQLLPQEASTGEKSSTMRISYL
Somatostatin receptor type 2, sequence (P30874 whole entry): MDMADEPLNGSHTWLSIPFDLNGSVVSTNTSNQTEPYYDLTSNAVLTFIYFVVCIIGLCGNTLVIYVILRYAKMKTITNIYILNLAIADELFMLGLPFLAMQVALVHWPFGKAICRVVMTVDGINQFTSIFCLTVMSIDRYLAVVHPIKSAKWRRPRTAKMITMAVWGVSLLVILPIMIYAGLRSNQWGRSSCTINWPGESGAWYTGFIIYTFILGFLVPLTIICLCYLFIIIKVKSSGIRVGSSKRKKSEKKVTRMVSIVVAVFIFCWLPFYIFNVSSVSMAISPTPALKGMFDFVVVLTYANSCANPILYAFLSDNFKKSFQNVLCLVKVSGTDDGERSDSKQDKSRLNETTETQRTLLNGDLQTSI
Somatostatin receptor type 4, sequence (P31391 whole entry): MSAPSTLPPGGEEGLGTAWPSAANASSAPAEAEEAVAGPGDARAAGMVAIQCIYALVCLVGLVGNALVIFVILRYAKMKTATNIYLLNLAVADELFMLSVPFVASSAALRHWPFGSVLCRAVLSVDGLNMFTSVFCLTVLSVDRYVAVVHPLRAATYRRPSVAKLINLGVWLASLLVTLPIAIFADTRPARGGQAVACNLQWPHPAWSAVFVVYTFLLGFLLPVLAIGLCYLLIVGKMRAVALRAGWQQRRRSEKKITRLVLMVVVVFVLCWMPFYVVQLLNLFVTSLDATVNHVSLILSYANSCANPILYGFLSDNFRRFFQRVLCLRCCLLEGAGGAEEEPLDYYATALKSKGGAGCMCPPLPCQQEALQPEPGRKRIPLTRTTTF

Activity [1] [%] | IC50 [2] [nM] | IC50 [3] [nM] | IC50 [4] [nM] | IC50 [5] [nM] | IC50 [6] [nM] | SMILES | inhibition (Rattus norvegicus) | inhibition in vivo at 0.1 mg/kg (Rattus norvegicus) [%]
268 | > 1000 | 45 | > 1000 | 76 | 82 | CC(C)[C@@H]1NC(=O)[C@H](CCCCN)NC(=O)[C@@H](Cc2c[nH]c3ccccc23)N(C)C(=O)[C@H](Cc2ccc(O)cc2)NC(=O)[C@H](C)N(C)C(=O)[C@H](Cc2ccccc2)N(C)C1=O |  | 
294 |  |  | > 1000 | 81 | 105 | CC(C)[C@@H]1NC(=O)[C@H](CCCCN)NC(=O)[C@@H](Cc2c[nH]c3ccccc23)NC(=O)[C@H](Cc2ccc(O)cc2)NC(=O)[C@H](C)N(C)C(=O)[C@H](Cc2ccccc2)NC1=O [SEGLITIDE] |  | 
355 | > 1000 | 4.4 | > 1000 | 53 | 98 | CC(C)[C@@H]1NC(=O)[C@H](CCCCN)NC(=O)[C@@H](Cc2c[nH]c3ccccc23)NC(=O)[C@H](Cc2ccc(O)cc2)NC(=O)[C@H](C)N(C)C(=O)[C@H](Cc2ccccc2)N(C)C1=O |  | 
360 | > 1000 | 5.5 | > 1000 | 126 | 205 | CC(C)[C@@H]1NC(=O)[C@H](CCCCN)NC(=O)[C@@H](Cc2c[nH]c3ccccc23)N(C)C(=O)[C@H](Cc2ccc(O)cc2)NC(=O)[C@H](C)N(C)C(=O)[C@H](Cc2ccccc2)NC1=O |  | 
343 | 373 | 4.1 | > 1000 | 137 | 175 | CC(C)[C@@H]1NC(=O)[C@H](CCCCN)N(C)C(=O)[C@@H](Cc2c[nH]c3ccccc23)NC(=O)[C@H](Cc2ccc(O)cc2)NC(=O)[C@H](C)N(C)C(=O)[C@H](Cc2ccccc2)N(C)C1=O |  | 

SMILES | Activity [1] [%] | IC50 [2] [nM] | IC50 [3] [nM] | IC50 [4] [nM] | IC50 [5] [nM] | IC50 [6] [nM] | inhibition (Rattus norvegicus) | inhibition in vivo at 0.1 mg/kg (Rattus norvegicus) [%]
CC(C)[C@@H]1NC(=O)[C@H](CCCCN)N(C)C(=O)[C@@H](Cc2c[nH]c3ccccc23)NC(=O)[C@H](Cc2ccc(O)cc2)NC(=O)[C@H](C)N(C)C(=O)[C@H](Cc2ccccc2)NC1=O | 182 | > 1000 | 4.2 | > 1000 | 247 | 308 | inactive | 
CC(C)[C@@H]1NC(=O)[C@H](CCCCN)N(C)C(=O)[C@@H](Cc2c[nH]c3ccccc23)N(C)C(=O)[C@H](Cc2ccc(O)cc2)NC(=O)[C@H](C)N(C)C(=O)[C@H](Cc2ccccc2)NC1=O | 153 | > 1000 | 3.1 | > 1000 | 196 | 172 | inactive | 
CC(C)[C@@H]1NC(=O)[C@H](CCCCN)N(C)C(=O)[C@@H](Cc2c[nH]c3ccccc23)N(C)C(=O)[C@H](Cc2ccc(O)cc2)NC(=O)[C@H](C)N(C)C(=O)[C@H](Cc2ccccc2)N(C)C1=O | 100 | > 1000 | 44 | > 1000 | 263 | 200 |  | 40
